Data from ChEMBL document CHEMBL3351600, “Sulfur, selenium and tellurium pseudopeptides: synthesis and biological evaluation” (Bioorg Med Chem, 2014).
The source made the active and inactive calls. No cut-off for these calls is given here.

Assays:
[1] = system: MCF7; test: Cytotoxicity against human MCF7 cells assessed as cell viability after 24 hrs incubation by MTT assay; format: functional, cell-based; settings: MCF7, 24 h
In short: (§1)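 Cell lines came from DSMZ; primary human fibroblasts served as non-cancer controls. Cells were grown in medium with 10% FCS, seeded at 50,000 cells/ml, and grown 2 days at 37 °C, 10% CO2. Serial dilutions were then added for 24 h. MTT (final 0.5 mg/ml) was added for 2 h. Formazan was pelleted, PBS-washed, dissolved in isopropanol/0.4% HCl and read at 590 nm. Two parallel experiments were run. IC50 was taken as the concentration giving 50% of untreated-control absorbance.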

[2] = system: A-431; test: Cytotoxicity against human A431 cells assessed as cell viability after 24 hrs incubation by MTT assay; format: functional, cell-based; settings: A-431, 24 h; in short: as §1
[3] = Cytotoxicity against human fibroblasts assessed as cell viability after 24 hrs incubation by MTT assay; format: cell-based; settings: Fibroblast; in short: as §1
[4] = Octanol-water partition coefficient, log P of the compound by HPLC analysis; format: physicochemical
In short: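 Lipophilicity was measured by reversed-phase HPLC on a Nucleosil C18 column with isocratic water/methanol (3:1) at 0.5 ml/min and UV detection at 230 and 245 nm. Dead time was set with thiourea (t0 0.728 min). Retention factor was k = (tR − t0)/t0, and log P came from a calibration against at least six reference compounds.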

[5] = system: Saccharomyces cerevisiae; test: Antimicrobial activity against Saccharomyces cerevisiae assessed as inhibition at 20 ug/6 mm disk after 1 to 2 days by agar diffusion assay; format: functional
In short: (§2)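 Standard agar diffusion: 6-mm paper disks loaded with 20 µg of compound were placed on inoculated plates. Inhibition-zone diameter (mm) was read after 1 and 2 days of growth.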

[6] = system: Candida albicans; test: Antimicrobial activity against Candida albicans assessed as inhibition at 20 ug/6 mm disk after 1 to 2 days by agar diffusion assay; format: functional; in short: as §2
[7] = system: Aspergillus niger; test: Antimicrobial activity against Aspergillus niger assessed as inhibition at 20 ug/6 mm disk after 1 to 2 days by agar diffusion assay; format: functional; in short: as §2
[8] = system: Mycolicibacterium phlei; test: Antimicrobial activity against Mycobacterium phlei assessed as inhibition at 20 ug/6 mm disk after 1 to 2 days by agar diffusion assay; format: functional; in short: as §2
[9] = system: Micrococcus luteus; test: Antimicrobial activity against Micrococcus luteus assessed as inhibition at 20 ug/6 mm disk after 1 to 2 days by agar diffusion assay; format: functional; in short: as §2
[10] = system: Staphylococcus aureus; test: Antimicrobial activity against Staphylococcus aureus assessed as inhibition at 20 ug/6 mm disk after 1 to 2 days by agar diffusion assay; format: functional; in short: as §2
[11] = system: Klebsiella pneumoniae; test: Antimicrobial activity against Klebsiella pneumoniae assessed as inhibition at 20 ug/6 mm disk after 1 to 2 days by agar diffusion assay; format: functional; in short: as §2
[12] = system: Pseudomonas aeruginosa; test: Antimicrobial activity against Pseudomonas aeruginosa assessed as inhibition at 20 ug/6 mm disk after 1 to 2 days by agar diffusion assay; format: functional; in short: as §2
[13] = system: Escherichia coli; test: Antimicrobial activity against Escherichia coli tolC assessed as inhibition at 20 ug/6 mm disk after 1 to 2 days by agar diffusion assay; format: functional; in short: as §2
[14] = Lipophilicity, log K of the compound by HPLC analysis
[15] = system: A-431; test: Reduction in ROS in human A431 cells assessed as decrease in hydrogen peroxide level at 1 to 100 ng/ml after 1 hr by DCHFA assay; format: functional, cell-based
In short: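 A-431 cells (10^5 per well) were treated with a range of compound concentrations for 1 h. They were then loaded with DCHFA probe for 30 min in the dark. Fluorescence (ex 485/em 528 nm) was read immediately and expressed as arbitrary units per 10^5 cells.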

[16] = system: A-431; test: Reduction in ROS in human A431 cells assessed as decrease in hydrogen peroxide level at 0.1 to 10 ng/ml after 1 hr by DCHFA assay; format: functional, cell-based
In short: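 A-431 cells were seeded at 10^5 per well and exposed to a range of compound concentrations for 1 h. They were then loaded with DCHFA probe for 30 min in the dark. Fluorescence was read immediately at ex/em 485/528 nm and expressed as arbitrary units per 10^5 cells.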

| SMILES | logP [4] | log K [14] | Retention_time | IC50 [1] | IC50 [2] | IC50 [3] | diameter of the inhibition zone (DIZ) [5] | diameter of the inhibition zone (DIZ) [6] | diameter of the inhibition zone (DIZ) [7] | diameter of the inhibition zone (DIZ) [8] | diameter of the inhibition zone (DIZ) [9] | diameter of the inhibition zone (DIZ) [10] | diameter of the inhibition zone (DIZ) [11] | diameter of the inhibition zone (DIZ) [12] | diameter of the inhibition zone (DIZ) [13] | Activity [15] | Activity [16] |
| --- | --- | --- | --- | --- | --- | --- | --- | --- | --- | --- | --- | --- | --- | --- | --- | --- | --- |
| COc1ccc(N(CC(=O)NCCCSc2ccccc2)C(=O)CNC(=O)OC(C)(C)C)cc1 | 3.12 | 0.3 | 2.17 min | ≥ 100 µM | ≥ 100 µM | ≥ 100 µM | 0 mm | 0 mm | 0 mm | 0 mm | 0 mm | 0 mm | 0 mm | 0 mm | 0 mm | – | – |
| c1ccccc1 [BENZENE] | – | -0.53 | – | – | – | – | – | – | – | – | – | – | – | – | – | – | – |
| O=C(COC(=O)/C=C/c1ccccc1)NCCC[Te]c1ccccc1 | 3.01 | -0.06 | 1.356 min | 1 µM | 6 µM | 11 µM | 0 mm | 0 mm | 0 mm | 0 mm | 7 mm | 0 mm | 0 mm | 0 mm | 0 mm | – | Dose-dependent effect |
| NC(N)=S [THIOUREA] | – | – | 0.728 min | – | – | – | – | – | – | – | – | – | – | – | – | – | – |
| CC(=O)Nc1ccccc1 [ACETANILIDE] | – | -0.94 | 0.811 min | – | – | – | – | – | – | – | – | – | – | – | – | – | – |
| c1ccc2ccccc2c1 | – | 0.2 | 1.894 min | – | – | – | – | – | – | – | – | – | – | – | – | – | – |
| Cc1ccccc1 [TOLUENE] | – | – | 1.508 min | – | – | – | – | – | – | – | – | – | – | – | – | – | – |
| Cc1ccc(C(C)C)c(O)c1 [THYMOL] | – | -0.12 | 1.285 min | – | – | – | – | – | – | – | – | – | – | – | – | – | – |
| COc1ccc(N(CC(=O)NCCCSc2ccccc2)C(=O)CCSC2=C(C)C(=O)c3ccccc3C2=O)cc1 | 4.2 | 0.48 | 2.94 min | 16 µM | 17 µM | 26 µM | 0 mm | 0 mm | 0 mm | 0 mm | 0 mm | 0 mm | 0 mm | 0 mm | 0 mm | – | – |
| COc1ccc(N(CC(=O)NCCC[Te]c2ccccc2)C(=O)/C=C/c2ccccc2)cc1 | 1.31 | -0.84 | 0.834 min | 2 µM | 6 µM | 5 µM | 0 mm | 0 mm | 0 mm | 12 mm | 8 mm | 11 mm | 13 mm | 9 mm | 11 mm | – | Dose-dependent effect |
| O=C(COC(=O)C#Cc1ccccc1)NCCC[Te]c1ccccc1 | 0.9 | -1.04 | 0.794 min | 1 µM | 7 µM | 7 µM | 0 mm | 0 mm | 0 mm | 15 mm | 9 mm | 0 mm | 0 mm | 0 mm | 0 mm | – | Dose-dependent effect |
| c1ccc2c(c1)ccc1ccccc12 | – | 0.6 | 3.615 min | – | – | – | – | – | – | – | – | – | – | – | – | – | – |

Further lines, with some results ahead:

| logP [4] | log K [14] | Retention_time | SMILES | IC50 [1] | IC50 [2] | IC50 [3] | diameter of the inhibition zone (DIZ) [5] | diameter of the inhibition zone (DIZ) [6] | diameter of the inhibition zone (DIZ) [7] | diameter of the inhibition zone (DIZ) [8] | diameter of the inhibition zone (DIZ) [9] | diameter of the inhibition zone (DIZ) [10] | diameter of the inhibition zone (DIZ) [11] | diameter of the inhibition zone (DIZ) [12] | diameter of the inhibition zone (DIZ) [13] | Activity [15] | Activity [16] |
| --- | --- | --- | --- | --- | --- | --- | --- | --- | --- | --- | --- | --- | --- | --- | --- | --- | --- |
| 3.1 | -0.03 | 1.412 min | COc1ccc(N(CC(=O)NCCC[Se]c2ccccc2)C(=O)c2ccccc2)cc1 | ≥ 100 µM | ≥ 100 µM | ≥ 100 µM | 0 mm | 0 mm | 18 mm | 0 mm | 0 mm | 0 mm | 0 mm | 0 mm | 0 mm | inactive | – |
| 4 | 0.39 | 2.514 min | COc1ccc(N(CC(=O)NCCCSc2ccccc2)C(=O)/C=C/c2ccccc2)cc1 | ≥ 100 µM | ≥ 100 µM | ≥ 100 µM | 0 mm | 0 mm | 0 mm | 15 mm | 0 mm | 0 mm | 0 mm | 0 mm | 0 mm | – | – |
| 2.6 | -0.25 | 1.134 min | COc1ccc(N(CC(=O)NCCC[Se]c2ccccc2)C(=O)C#Cc2ccccc2)cc1 | ≥ 100 µM | ≥ 100 µM | ≥ 100 µM | 0 mm | 0 mm | 19 mm | 0 mm | 0 mm | 0 mm | 0 mm | 0 mm | 0 mm | – | – |
| 3.3 | -0.01 | 1.434 min | COc1ccc(N(CC(=O)NCCC[Se]c2ccccc2)C(=O)CNC(=O)OC(C)(C)C)cc1 | ≥ 100 µM | ≥ 100 µM | ≥ 100 µM | 0 mm | 0 mm | 0 mm | 0 mm | 0 mm | 0 mm | 0 mm | 0 mm | 0 mm | – | – |
| 4.23 | 0.55 | 3.297 min | COc1ccc(N(CC(=O)NCCC[Se]c2ccccc2)C(=O)CCSC2=C(C)C(=O)c3ccccc3C2=O)cc1 | 8 µM | 17 µM | 24 µM | 0 mm | 0 mm | 0 mm | 0 mm | 7 mm | 0 mm | 0 mm | 0 mm | 0 mm | – | – |
| 3.4 | 0.12 | 1.698 min | COc1ccc(N(CC(=O)NCCCSc2ccccc2)C(=O)C#Cc2ccccc2)cc1 | ≥ 100 µM | ≥ 100 µM | ≥ 100 µM | 0 mm | 0 mm | 0 mm | 0 mm | 0 mm | 0 mm | 0 mm | 0 mm | 0 mm | inactive | – |
